Test results from ChEMBL document CHEMBL4340510, “Design, synthesis, and biological evaluation of truncated deguelin derivatives as Hsp90 inhibitors” (Eur J Med Chem, 2019).
pIC50: −log10 of the molar value. Active and inactive are the calls of the source. No cut-off for these calls is given here.

How the values were obtained:
[1] = tested on: MCF7; test: Cell cycle arrest in human MCF7 cells assessed as accumulation at G2 phase at 4 uM after 48 hrs by propidium iodide staining-based flow cytometry (reference value: […])
[2] = target: T1, Heat shock protein HSP90 (Homo sapiens) (UniProt P07900+P08238); test: Inhibition of monoclonal antibody binding to HSP90 (unknown origin) by immunoprecipitation-based Western blot analysis; format: protein assay
[3] = tested on: MCF7; test: Induction of apoptosis in human MCF7 cells assessed as cell rounding at 0.5 to 4 uM after 36 hrs by hoechst 33258 staining-based fluorescence microscopy; format: functional
Summary of the method: (§1)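 Approximately 5×10^4 cells per well are exposed to 0, 0.5, 1.0, 2.0 or 4.0 μM for 36 h. Cells are PBS-washed and fixed in 4% paraformaldehyde for 30 min. They are stained with 20 μg/ml Hoechst 33258 for 15 min at room temperature in the dark, and nuclear morphology is examined by fluorescence microscopy.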

[4] = tested on: NCI-H1299; test: Antiproliferative activity against human NCI-H1299 cells after 72 hrs by MTT assay; format: functional, cell-based; settings: NCI-H1299, 72 h
Summary of the method: (§2)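 Cells in RPMI 1640 are seeded at 4,000 cells/well and held 24 h at 37 °C, 5% CO2. Medium is replaced with compound-containing medium (DMSO ≤0.25%) for 72 h at 37 °C. MTT read-out by absorbance at 570 nm. Quadruplicate wells, repeated three times; values are means of three independent experiments.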

[5] = tested on: MCF7; test: Induction of apoptosis in human MCF7 cells assessed as decrease in Bcl-xL expression at 1 to 4 uM after 48 hrs by Western blot analysis
[6] = tested on: MCF7; test: Induction of apoptosis in human MCF7 cells assessed as increase in early apoptotic cells at 0.5 to 4 uM after 36 hrs by Annexin V-FITC/propidium iodide double staining-based flow cytometry relative to control; format: functional
Summary of the method: (§3)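 Cells (1×10^5/well) are cultured 24 h, then treated in triplicate for 36 h at 0.5, 1.0, 2.0 or 4.0 μM. Vehicle is 1‰ DMSO in complete medium. Cells are stained with FITC-Annexin V and PI for 15 min in the dark and analysed by flow cytometry. Mean±SD of three independent experiments.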

[7] = tested on: MCF7; test: Cell cycle arrest in human MCF7 cells assessed as accumulation at G1 phase at 2 uM after 48 hrs by propidium iodide staining-based flow cytometry (reference value: 60.61%); format: functional
Summary of the method: (§4)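 5×10^4 cells are seeded, incubated overnight, then treated 48 h. Cells are washed in cold PBS and fixed in 70% ethanol at −20 °C for 12 h. They are then stained with 100 µg/mL RNase plus 50 µg/mL PI in PBS, 37 °C for 30 min. DNA content is measured by flow cytometry.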

[8] = tested on: NCI-H1299; test: Antiproliferative activity against human NCI-H1299 cells assessed as inhibition of cell growth at 10 uM after 72 hrs by MTT assay relative to control; format: functional; settings: NCI-H1299, 72 h, read-out: GI
Summary of the method: as §2

[9] = tested on: MCF7; test: Cell cycle arrest in human MCF7 cells assessed as increase in accumulation at S phase after 48 hrs by propidium iodide staining-based flow cytometry; format: functional
Summary of the method: as §4

[10] = target: Heat shock protein HSP 90-alpha (Homo sapiens, UniProt P07900); test: Inhibition of FITC-geldanamycin binding to recombinant human full-length C-terminal His-tagged HSP90alpha […] (1 to 732 residues) expressed in Escherichia coli after 1 hr by fluorescence polarization assay
[11] = tested on: MCF7; test: Cell cycle arrest in human MCF7 cells assessed as accumulation at S phase at 1 uM after 48 hrs by propidium iodide staining-based flow cytometry (reference value: 16.64%); format: functional
Summary of the method: as §4

[12] = target: T1, Heat shock protein HSP90 (Homo sapiens); test: Inhibition of HSP90 in human MCF7 cells assessed as decrease in phosphorylation of mTOR after 48 hrs by Western blot analysis; format: cell-based
Summary of the method: (§5)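 Cells are treated 48 h and washed twice in ice-cold PBS. They are lysed on ice for 20 min and spun at 13,000 g, 4 °C. 20 μg protein is run on 8-12% SDS-PAGE and transferred to PVDF. Membranes are probed overnight at 4 °C with primary antibodies (Bcl-xL, cleaved caspase-3, mTOR/p-mTOR, MAPK/p-MAPK, Akt/p-Akt, HIF-1α, survivin; β-actin/GAPDH loading). HRP secondary and chemiluminescence detection follow.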

[13] = target: T1, Heat shock protein HSP90 (Homo sapiens); test: Inhibition of HSP90 in human MCF7 cells assessed as decrease in phosphorylation of MAPK after 48 hrs by Western blot analysis; format: cell-based
Summary of the method: as §5

[14] = tested on: MCF7; test: Antiproliferative activity against human MCF7 cells after 72 hrs by MTT assay; format: functional, cell-based; settings: MCF7, 72 h
Summary of the method: as §2

[15] = tested on: MCF7; test: Induction of apoptosis in human MCF7 cells assessed as increase in late apoptotic cells at 0.5 to 4 uM after 36 hrs by Annexin V-FITC/propidium iodide double staining-based flow cytometry relative to control; format: functional
Summary of the method: as §3

[16] = tested on: MCF7; test: Induction of apoptosis in human MCF7 cells assessed as peripherization of chromosome at 0.5 to 4 uM after 36 hrs by hoechst 33258 staining-based fluorescence microscopy; format: functional, cell-based
Summary of the method: as §1

[17] = tested on: MCF7; test: Induction of apoptosis in human MCF7 cells assessed as increase in early apoptotic cells after 36 hrs by Annexin V-FITC/propidium iodide double staining-based flow cytometry; format: functional, cell-based
Summary of the method: as §3

[18] = tested on: MCF7; test: Induction of apoptosis in human MCF7 cells assessed as increase in late apoptotic cells after 36 hrs by Annexin V-FITC/propidium iodide double staining-based flow cytometry; format: functional, cell-based
Summary of the method: as §3

[19] = tested on: A549; test: Antiproliferative activity against human A549 cells after 72 hrs by MTT assay; format: functional, cell-based; settings: A549, 72 h
Summary of the method: as §2

[20] = tested on: MCF7; test: Cell cycle arrest in human MCF7 cells assessed as accumulation at G2 phase at 1 uM after 48 hrs by propidium iodide staining-based flow cytometry (reference value: 22.74%); format: functional
Summary of the method: as §4

[21] = tested on: MCF7; test: Induction of apoptosis in human MCF7 cells assessed as increase in cleaved-caspase3 expression at 1 to 4 uM after 48 hrs by Western blot analysis; format: functional, cell-based
Summary of the method: as §5

[22] = tested on: MCF7; test: Antiinvasive activity in human MCF7 cells after 24 hrs by crystal violet dye-based transwell matrix penetration assay; format: functional, cell-based
Summary of the method: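 Matrigel-coated transwell invasion chambers, 1×10^4 cells seeded in the upper chamber, 37 °C for 24 h. Non-invaded cells are swabbed off. Invaded cells on the underside are fixed in 1% paraformaldehyde, stained with crystal violet and counted in ten random 200× fields per well. Result is the mean cells per field, from three independent experiments.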

[23] = tested on: MCF7; test: Cell cycle arrest in human MCF7 cells assessed as accumulation at S phase at 2 uM after 48 hrs by propidium iodide staining-based flow cytometry (reference value: 16.64%); format: functional
Summary of the method: as §4

[24] = tested on: MCF7; test: Induction of apoptosis in human MCF7 cells assessed as rounding of nuclei at 0.5 to 4 uM after 36 hrs by hoechst 33258 staining-based fluorescence microscopy; format: functional, cell-based
Summary of the method: as §1

[25] = tested on: MCF7; test: Cell cycle arrest in human MCF7 cells assessed as increase in accumulation at G2 phase after 48 hrs by propidium iodide staining-based flow cytometry; format: functional
Summary of the method: as §4

[26] = tested on: MCF7; test: Cell cycle arrest in human MCF7 cells assessed as accumulation at G1 phase at 0.5 uM after 48 hrs by propidium iodide staining-based flow cytometry (reference value: 60.61%); format: functional
Summary of the method: as §4

[27] = tested on: MCF7; test: Induction of apoptosis in human MCF7 cells assessed as condensation of chromosome at 0.5 to 4 uM after 36 hrs by hoechst 33258 staining-based fluorescence microscopy; format: functional, cell-based
Summary of the method: as §1

`COc1cc(OC)c(OC)cc1CC(=O)c1ccc2c(c1OC)C=CC(C)(C)O2` was tested, and the Activity [1] was 29.58%, the inhibition [2] was “Dose-dependent effect” and the Activity [3] was “Active”. For the same molecule, the pIC50 [4] was 5.47, the Activity [5] was “Active” and the Activity [6] was 13.6 - 71.8%. The Activity [7] was 46.21%, the inhibition of growth at 10 µM [8] was 72.1% and the Activity [9] was “Dose-dependent effect”. The pIC50 [10] was 7.22, the Activity [11] was 23.2% and the inhibition [12] was “Dose-dependent effect”. For the same molecule, the inhibition [13] was “Dose-dependent effect”, the pIC50 [14] was 5.60 and the Activity [15] was 13.6 - 71.8%. For the same molecule, the Activity [16] was “Active”, the Activity [17] was “Dose-dependent effect” and the Activity [18] was “Dose-dependent effect”. The pIC50 [19] was 5.46, the Activity [20] was 21.55% and the Activity [21] was “Active”. The Activity [22] was “Dose-dependent effect”, the Activity [23] was 19.64% and the Activity [24] was “Active”. For the same molecule, the Activity [25] was “Dose-dependent effect”, the Activity [26] was 57.49% and the Activity [27] was “Active”.
